Assay results: ChEMBL document CHEMBL1139517, “Mono- and bis-thiazolium salts have potent antimalarial activity” (J Med Chem, 2005)
pIC50: −log10 of the molar value.

What was measured:
Plasmodium falciparum = assay: In vitro inhibition of Plasmodium falciparum; format: functional, organism-based
Summary of the method: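 [³H]-hypoxanthine incorporation assay on the Nigerian strain of P. falciparum, run as described in earlier work. IC₅₀ is the concentration giving 50% inhibition of incorporation.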

[1] = Ratio of LD50 to ED50 expressed as TI; format: ADME; details: mouse
Summary of the method: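 Therapeutic index calculated as LD50/ED50. ED50 came from a modified 4-day suppressive test against P. vinckei petteri (279BY) in female Swiss mice, dosed ip once daily for 4 days. It is the dose giving 50% inhibition of parasite growth versus vehicle-treated controls, read the day after the last dose. LD50 came from tolerance after ip administration in mice.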

[2] = Lethal dose against Plasmodium vinckei in mice (Mus musculus) after intraperitoneal administration; format: toxicity; details: in vivo, ip
Mus musculus = assay: In vivo effective dose against Plasmodium vinckei in mice (Mus musculus) after intraperitoneal administration of the compound; format: functional; details: ip
Summary of the method: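 Modified Peters 4-day suppressive test in female Swiss mice infected with P. vinckei petteri (279BY). Dosing was ip, once daily for 4 days. Controls received an equal volume of vehicle. Parasite growth was assessed on the day after the last treatment. ED₅₀ is the dose giving 50% growth inhibition relative to control.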

Structure (SMILES): COCCc1sc[n+](CCCCCCCCCCCC[n+]2csc(CCOC)c2C)c1C.[I-].[I-]
- pIC50 (Plasmodium falciparum): 9.19
- TI [1]: 5%
- LD50 [2]: 1.2 mg/kg
- ED50 (Mus musculus): 0.14 mg/kg

Structure (SMILES): Cc1c(CCOC(C)C)sc[n+]1CCCCCCCCCCCC[n+]1csc(CCOC(C)C)c1C
- pIC50 (Plasmodium falciparum): 8.32

Structure (SMILES): COCCc1sc[n+](CCCCc2ccc(CCCC[n+]3csc(CCOC)c3C)cc2)c1C
- pIC50 (Plasmodium falciparum): 8.30

Structure (SMILES): Cc1c(CCO)sc[n+]1CCCCCCCC[n+]1csc(CCO)c1C
- pIC50 (Plasmodium falciparum): 6.44

Structure (SMILES): CCOC(=O)Cc1c(CCCCCCCCCCCCc2sc[n+](Cc3ccccc3)c2CC(=O)OCC)sc[n+]1Cc1ccccc1
- pIC50 (Plasmodium falciparum): 6.60

Structure (SMILES): COC(=O)CCC(=O)OCCc1sc[n+](CCCCCCCCCCCC[n+]2csc(CCOC(=O)CCC(=O)OC)c2C)c1C.[I-].[I-]
- pIC50 (Plasmodium falciparum): 8.30
- ED50 (Mus musculus): 3.1 mg/kg

Structure (SMILES): c1ccc2c(c1)sc[n+]2CCCCCCCCCCCC[n+]1csc2ccccc21
- pIC50 (Plasmodium falciparum): 5.64

Structure (SMILES): COCCc1sc[n+](CCCCCCCC[n+]2csc(CCOC)c2C)c1C
- pIC50 (Plasmodium falciparum): 7.06

Structure (SMILES): CCc1sc[n+](CCCCCCCCCCCC[n+]2csc(CC)c2C)c1C.[I-].[I-]
- pIC50 (Plasmodium falciparum): 8.80
- ED50 (Mus musculus): 0.4 mg/kg

Structure (SMILES): COCCc1sc[n+](CCCCCCCCCC[n+]2csc(CCOC)c2C)c1C
- pIC50 (Plasmodium falciparum): 8.05

Structure (SMILES): Cc1csc[n+]1CCCCCCCCCCCC[n+]1cscc1C.[I-].[I-]
- pIC50 (Plasmodium falciparum): 8.52
- ED50 (Mus musculus): 2.6 mg/kg

Structure (SMILES): Cc1sc[n+](CCCCCCCCCCCC[n+]2csc(C)c2C)c1C.[I-].[I-]
- pIC50 (Plasmodium falciparum): 8.82
- ED50 (Mus musculus): 1 mg/kg

Structure (SMILES): Cc1c(CCOCCCCCCOCCc2sc[n+](C)c2C)sc[n+]1C
- pIC50 (Plasmodium falciparum): 6.56

Structure (SMILES): CC(=O)OCCc1sc[n+](CCCCCCCCCCCC[n+]2csc(CCOC(C)=O)c2C)c1C.[I-].[I-]
- pIC50 (Plasmodium falciparum): 8.51
- ED50 (Mus musculus): 0.7 mg/kg

Structure (SMILES): CCCCCCCCCCCC[n+]1csc(CCOC)c1C
- pIC50 (Plasmodium falciparum): 7.12

Structure (SMILES): COCCc1sc[n+](CCCCCCCCCCCCCCCC[n+]2csc(CCOC)c2C)c1C
- pIC50 (Plasmodium falciparum): 8.96

Structure (SMILES): CCOC(=O)Cc1c(CCCCCCCCCCCCc2sc[n+](C)c2CC(=O)OCC)sc[n+]1C
- pIC50 (Plasmodium falciparum): 7.66

Structure (SMILES): Cc1c(CCO)sc[n+]1CCCCCCCCCC[n+]1csc(CCO)c1C
- pIC50 (Plasmodium falciparum): 7.47

Structure (SMILES): Cc1c(CCO)sc[n+]1CCCCCCCCCCCC[n+]1csc(CCO)c1C.[I-].[I-]
- pIC50 (Plasmodium falciparum): 8.65
- TI [1]: 5%
- LD50 [2]: 1.2 mg/kg
- ED50 (Mus musculus): 0.2 mg/kg

Structure (SMILES): C[N+]1(CCCCCCCCCCCCCCCC[N+]2(C)CCCC2)CCCC1.[Br-].[Br-]
- pIC50 (Plasmodium falciparum): 9.19
- ED50 (Mus musculus): 0.22 mg/kg

Structure (SMILES): CCOCCc1sc[n+](CCCCCCCCCCCC[n+]2csc(CCOCC)c2C)c1C
- pIC50 (Plasmodium falciparum): 8.80

Structure (SMILES): Cc1c(CCCl)sc[n+]1CCCCCCCCCCCC[n+]1csc(CCCl)c1C
- pIC50 (Plasmodium falciparum): 8.00

Structure (SMILES): Cc1c(CCOCCCCCCOCCc2sc[n+](Cc3ccccc3)c2C)sc[n+]1Cc1ccccc1
- pIC50 (Plasmodium falciparum): 7.44

Structure (SMILES): c1ccc(-c2csc[n+]2CCCCCCCCCCCC[n+]2cscc2-c2ccccc2)cc1
- pIC50 (Plasmodium falciparum): 5.74

Structure (SMILES): CCCCCCCCCCCC[n+]1csc(CCO)c1C
- pIC50 (Plasmodium falciparum): 7.15

Structure (SMILES): CCN(CC)CCCC(C)Nc1ccnc2cc(Cl)ccc12 (stereo not drawn) [CHLOROQUINE]
- ED50 (Mus musculus): 1.1 mg/kg
